# Compound activity (PubChem)
# ABCB1 inh = blocks JC-1 efflux by human ABCB1 transporter; actives 0.067% (n = 190,000); CCRF-Adr cells, flow cytometry; inhibition, % at 6.6 µM; P08183; in the data active means inhibition above about 40%;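 further: 0% = vehicle and 100% = reference inhibitor; higher value means more JC-1 retained so stronger ABCB1 efflux block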
# ABCG2 inh = human ABCG2 inhibition, ABCB1 as counter-screen. inhibition, % at 6.6 µM. actives 0.1% (n = 190,000). Q9UNQ0. AID 1325. IgMXP3 cells, JC-1 efflux, flow cytometry;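 active means inhibition above 80%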;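 further: 0% = DMSO and 100% = nicardipine control wells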
#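 material = IgMXP3 (ABCG2) plus far-red-tagged CCRF-Adr (ABCB1) cells | amount = 3 million cells/mL, equal mix of both lines | also added = JC-1 transporter substrate | dosing = one concentration, 6.6 µM final | schedule = 10 min at 25 °C | measured by = flow cytometric JC-1 green MFI at 530 nm | read-out basis = percent efflux inhibition, scaled nicardipine 100% to DMSO 0%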
# MEKK3 PB1 HTS = MEKK3-MEK5 PB1 interaction, increase or decrease. Q99759. bead-based flow cytometry, Alexa488-MEK5 binding to MEKK3; actives lie on both sides; 0 = blocked by unlabeled MEK5, 100 = vehicle. binding response (% of control), % at 10 µM. actives 1.4% (n = 290,000). AID 1529;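 active means binding response more than 3 SD above or below the average of its plate-row segment, actives on both sides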;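 further: Alexa488 bead fluorescence after subtracting the streptavidin-only scavenger bead signal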
# Target sequence (Q99759 whole entry, looked up): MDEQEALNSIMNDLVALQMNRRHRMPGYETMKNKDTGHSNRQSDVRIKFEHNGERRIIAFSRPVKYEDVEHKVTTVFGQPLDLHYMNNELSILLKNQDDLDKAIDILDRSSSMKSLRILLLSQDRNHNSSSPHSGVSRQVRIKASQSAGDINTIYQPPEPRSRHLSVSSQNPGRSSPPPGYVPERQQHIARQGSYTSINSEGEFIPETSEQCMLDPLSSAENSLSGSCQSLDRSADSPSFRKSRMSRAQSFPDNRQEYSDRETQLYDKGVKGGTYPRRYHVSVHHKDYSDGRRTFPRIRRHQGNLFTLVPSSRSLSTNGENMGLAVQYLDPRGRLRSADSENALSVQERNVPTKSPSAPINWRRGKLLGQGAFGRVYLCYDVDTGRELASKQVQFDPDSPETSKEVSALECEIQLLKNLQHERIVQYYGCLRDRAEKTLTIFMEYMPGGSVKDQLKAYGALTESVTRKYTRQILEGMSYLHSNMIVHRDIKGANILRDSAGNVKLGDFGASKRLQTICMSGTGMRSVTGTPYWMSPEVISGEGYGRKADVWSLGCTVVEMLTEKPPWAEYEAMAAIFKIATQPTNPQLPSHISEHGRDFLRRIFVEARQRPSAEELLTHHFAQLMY
# MEKK2mut PB1 HTS = signal of MEK5 binding to mutant human MEKK2 PB1 domain | actives 0.35% (n = 290,000) | percent response, % at 10 µM | bead flow cytometry, Alexa488-MEK5 binding to MEKK2 mutant; in the data active means percent response above about 24%, passing the limit was not always enough
# MEKK2 WT-MEK5 = raises or lowers MEK5 binding to wildtype human MEKK2 PB1 domain | Q9Y2U5 | bead flow cytometry, Alexa488-MEK5 binding to MEKK2 WT; actives lie on both sides | binding response (% of control), % at 10 µM | actives 1.1% (n = 290,000); in the data active means binding response below about 67% or above about 130%
# MEKK2wt confirm = raises or lowers MEK5 binding to wildtype human MEKK2, retest. shares compounds with MEKK3 PB1 HTS. bead flow cytometry, Alexa488-MEK5 binding to MEKK2 WT; actives lie on both sides. binding response (% of control), % at 10 µM. actives 2.4% (n = 5,900). AID 1892; in the data active means binding response below about 16% or above about 210%; inactive means in between
# MEKK2mut-MEK5 = signal of MEK5 binding to mutant human MEKK2, retest. shares compounds with MEKK3 PB1 HTS. bead flow cytometry, Alexa488-MEK5 binding to MEKK2 mutant. percent response, % at 10 µM. actives 2% (n = 5,900); in the data active means percent response mostly above about 71%, no sharp cut-off; inactive means mostly below about 38%;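 further: higher means compound restores mutant binding toward wildtype level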
# MEKK3-MEK5 inh = MEKK3-MEK5 PB1 inhibition, single concentration confirmation. shares compounds with MEKK3 PB1 HTS. bead flow cytometry, Alexa488-MEK5 binding to MEKK3; hits give low values. binding response (% of control), % at 10 µM. AID 1894. actives 1.8% (n = 5,900);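 active means binding response below 72% of control, or above a set upper limit, though filed actives all read lower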;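 further: 100% = DMSO only wells and 0% = binding blocked by excess unlabeled MEK5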
# * marks the source's active call; other numbers are inactive results; x = no result given; [ ] = another dose, or the depositor's remark. Hits are enriched below; roughly 2.3% of the tested compounds scored in any of these assays.
SMILES,ABCB1 inh,ABCG2 inh,MEKK3 PB1 HTS,MEKK2mut PB1 HTS,MEKK2 WT-MEK5,MEKK2wt confirm,MEKK2mut-MEK5,MEKK3-MEK5 inh
Cc1cccc(C)c1NC(=S)N(Cc1ccco1)C1CCN(C(C)C)CC1,1.4,6.0,128.0*,1.0,107.0,112.0,15.0,105.0
COc1ccc(-c2csc(N(CCCN(C)C)C(=O)c3ccc(F)cc3)n2)cc1,x,x,111.0,25.0*,140.0*,124.0,11.0,102.0
N#CCc1ccc(Oc2ccc([N+](=O)[O-])cn2)cc1,x,x,48.0*[inhibitor],-19.0,52.0,106.0,7.0,106.0
Clc1ccccc1-c1nc2ccccc2c2nc3ccccc3n12,2.7,8.7,134.0*,0.0,103.0,96.0,-7.0,95.0
O=C(Nc1ccc(-c2nc3ccccc3[nH]2)cc1)c1ccc2c(c1)OCO2,-0.1,0.5,81.0*[inhibitor],-5.0,83.0,84.0,-13.0,85.0
CCN(CC)CCCN(C(=O)c1ccc(F)cc1)c1nc(-c2ccc(OC)cc2)cs1,x,x,113.0,24.0*,141.0*,138.0,19.0,103.0
C/C=C/c1ccc(OCCOc2cc(C=O)ccc2OC)c(OC)c1,0.8,7.7,104.0,13.0,107.0,x,x,x
O=C(CCN1C(=O)c2ccccc2C1=O)Nc1ccccc1C(F)(F)F,x,x,101.0,0.0,100.0,x,x,x
CC(C)c1ccc(N2C(=O)/C(=C/N(C)C)SC2=S)cc1,x,x,100.0,6.0,62.0*[inhibitor],85.0,-10.0,88.0
CCC(=O)N1CCc2cc(Br)cc(S(=O)(=O)NCCN3CCCCC3CC)c21 (configuration not stated),0.0,0.0,57.0*[inhibitor],-10.0,68.0,103.0,0.0,100.0
CCCCN(C)CCNC(=S)Nc1ccc2nc(N3CCN(CC)CC3)cc(C)c2c1,x,x,109.0,17.0,134.0*,121.0,14.0,106.0
Cc1[nH]c(=O)c(C#N)c2c1CSC(C)(C)C2,0.9,1.9,94.0,-4.0,97.0,x,x,x
CCOC(=O)C1CCN(C(=O)CSc2ccc(Cl)cc2)CC1,0.7,3.0,129.0*,1.0,108.0,100.0,-5.0,100.0
CCOC(=O)c1c(NC(=O)C[n+]2ccc(Cc3ccccc3)cc2)sc(C)c1C,-1.9,-5.1,94.0,11.0,138.0*,191.0,53.0,111.0
COc1cc(CNC(C)c2ccccc2)cc(Br)c1OCc1ccccc1 (configuration not stated),x,x,112.0,17.0,192.0*,164.0,31.0,105.0
O=C(COc1ccc(Cl)cc1)Nc1cc(NC(=O)COc2ccc(Cl)cc2)cc(C(=O)O)c1,x,x,112.0,8.0,109.0,x,x,x
CCCC1=NN(C(=O)CCc2ccccc2O)C(O)(C(F)(F)F)C1 (configuration not stated),0.8,17.0,138.0*,3.0,107.0,97.0,3.0,100.0
COc1ccc([N+](=O)[O-])cc1NC(=O)C(C)N1CCCC1 (configuration not stated),x,x,104.0,6.0,105.0,x,x,x
O=C(Nc1cc(-c2ccccc2)[nH]n1)c1ccccc1F,x,x,35.0*[inhibitor],-48.0,38.0*[inhibitor],104.0,5.0,102.0
Cc1ccc(S(=O)(=O)Nc2cc(C)on2)cc1,x,x,104.0,-2.0,102.0,x,x,x
CC1CC(C)CN(CCCNC(=O)CCC(=O)N2CC(C)Oc3ccccc32)C1 (configuration not stated),x,x,103.0,0.0,107.0,x,x,x
CC(=O)Nc1ccc(Sc2ncnc3scc(-c4ccccc4)c23)cc1,0.4,0.0,128.0*,-1.0,99.0,102.0,5.0,104.0
O=C(CSCc1ccc(Br)cc1)N=Nc1c(O)[nH]c2ccccc12,0.2,15.5,146.0*,1.0,112.0,105.0,4.0,101.0
COc1ccc(CCNCc2cc3ccc(C)cc3[nH]c2=O)cc1OC,x,x,105.0,7.0,107.0,x,x,x
CCS(=O)(=O)N1N=C(c2ccc(NS(C)(=O)=O)cc2)CC1c1ccccc1 (configuration not stated),0.3,0.5,32.0*[inhibitor],x,x,76.0,-9.0,74.0
